# Target: Neisseria meningitidis CSS (NmCSS), CMP-sialic acid synthetase (Neisseria meningitidis, UniProt P0A0Z8)
# Assay: capillary electrophoresis UV assay of CMP-Neu5Ac formation
# Format: biochemical
# Conditions: 1000 µM; 1 mM CTP, 1 mM Neu5Ac, 20 mM MgCl2, Tris-HCl pH 8.5, 37 °C, 15 min
# Method in brief: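 Purified recombinant NmCSS (1.25 ng) in 200 mM Tris-HCl pH 8.5 with CTP, Neu5Ac and MgCl2, reacted with test compound at 1 mM for 15 min at 37 °C. Stopped with 10% SDS on ice (final 1% SDS). CMP-Neu5Ac measured by capillary electrophoresis with UV detection. Percent conversion calculated from a UV response standard curve of CTP and CMP-Neu5Ac.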
# Sequence of Neisseria meningitidis CSS (NmCSS), CMP-sialic acid synthetase (P0A0Z8 whole entry): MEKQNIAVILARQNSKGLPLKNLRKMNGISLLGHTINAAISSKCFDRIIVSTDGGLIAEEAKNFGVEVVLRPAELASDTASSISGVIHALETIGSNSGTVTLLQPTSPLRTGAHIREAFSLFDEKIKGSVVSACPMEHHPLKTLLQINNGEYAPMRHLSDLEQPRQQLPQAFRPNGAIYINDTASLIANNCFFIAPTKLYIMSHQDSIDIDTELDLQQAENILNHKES
row,Substance,% Inhibition
1,Saturated sulfo-CDP [compound 12],55 ± 4%
2,Saturated sulfo-UDP [compound 22],35 ± 2%
3,Sulfo-CDP [compound 5],47 ± 2%
4,Sulfo-CTP [compound 4],39 ± 2%
5,Sulfo-UTP [compound 19],33 ± 5%

# From article PMC4505548 (Organic & biomolecular chemistry, 2008)
